Experimental data taken from paper PMC4431946 (Journal of the American Chemical Society, 2015).
Read-outs that look alike come from different tables or passages of the source.

Legend:
rat nNOS [1] = target: T1, rat nNOS (Rattus norvegicus, UniProt P29476); experiment: Hemoglobin NO generation assay; type: biochemical
rat nNOS [2] = target: T1, rat nNOS; experiment: Irreversible inhibition kinetics; type: biochemical; details: for time-dependent inactivation of nNOS: result in words
ferric nNOS = ferric nNOS (Rattus norvegicus, UniProt P29476); experiment: Spectral titration of ferric nNOS-H4B; type: binding
Chain of ferric nNOS (P29476 whole entry): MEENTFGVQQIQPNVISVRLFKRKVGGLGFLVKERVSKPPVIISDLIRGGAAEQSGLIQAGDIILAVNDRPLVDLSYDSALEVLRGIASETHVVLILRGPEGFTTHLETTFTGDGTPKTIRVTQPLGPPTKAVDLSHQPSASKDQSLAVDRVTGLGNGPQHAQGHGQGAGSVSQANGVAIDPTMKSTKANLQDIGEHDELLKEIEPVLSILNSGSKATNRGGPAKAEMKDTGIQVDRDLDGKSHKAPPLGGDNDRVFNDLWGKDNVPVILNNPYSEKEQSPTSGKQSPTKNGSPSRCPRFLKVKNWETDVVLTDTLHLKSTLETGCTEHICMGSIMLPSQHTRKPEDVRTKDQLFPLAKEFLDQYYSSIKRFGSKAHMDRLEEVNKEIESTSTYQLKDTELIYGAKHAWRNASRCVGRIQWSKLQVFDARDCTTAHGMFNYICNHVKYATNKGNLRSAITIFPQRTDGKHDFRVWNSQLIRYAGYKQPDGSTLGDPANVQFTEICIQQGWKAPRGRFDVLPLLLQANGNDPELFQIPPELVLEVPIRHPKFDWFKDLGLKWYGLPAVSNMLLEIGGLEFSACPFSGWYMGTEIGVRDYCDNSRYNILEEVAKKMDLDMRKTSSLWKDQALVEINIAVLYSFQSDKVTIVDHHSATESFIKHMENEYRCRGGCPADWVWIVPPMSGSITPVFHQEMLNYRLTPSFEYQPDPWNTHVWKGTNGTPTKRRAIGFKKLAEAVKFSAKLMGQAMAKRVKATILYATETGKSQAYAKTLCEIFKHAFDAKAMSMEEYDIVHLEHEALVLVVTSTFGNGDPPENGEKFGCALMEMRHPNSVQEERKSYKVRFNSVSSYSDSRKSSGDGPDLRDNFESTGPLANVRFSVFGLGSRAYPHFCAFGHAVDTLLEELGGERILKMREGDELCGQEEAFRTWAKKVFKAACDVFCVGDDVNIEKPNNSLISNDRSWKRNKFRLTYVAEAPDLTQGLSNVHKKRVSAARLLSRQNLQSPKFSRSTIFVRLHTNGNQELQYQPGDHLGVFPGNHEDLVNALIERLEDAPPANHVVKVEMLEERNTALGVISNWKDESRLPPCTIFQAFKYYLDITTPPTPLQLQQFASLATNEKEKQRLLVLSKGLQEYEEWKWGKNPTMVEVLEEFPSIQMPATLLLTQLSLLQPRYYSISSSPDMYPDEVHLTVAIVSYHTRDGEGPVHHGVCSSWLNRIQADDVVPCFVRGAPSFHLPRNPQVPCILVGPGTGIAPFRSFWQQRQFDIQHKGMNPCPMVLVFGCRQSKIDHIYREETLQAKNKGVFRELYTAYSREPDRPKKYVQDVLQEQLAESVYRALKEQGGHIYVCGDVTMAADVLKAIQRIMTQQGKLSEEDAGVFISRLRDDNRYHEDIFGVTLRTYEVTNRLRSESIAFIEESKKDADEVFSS
How it was run: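 Ferric full-length rat nNOS-H4B, 5 µM, in 50 mM HEPES pH 7.5 with 100 mM NaCl, titrated by 1–2 µL additions of test compound. Difference spectra recorded from 350–550 nm. Peak (~455 nm) minus trough (400 nm) absorbance plotted against ligand concentration.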

ferrous nNOS = ferrous nNOS (Rattus norvegicus, UniProt P29476); experiment: Spectral titration of dithionite-reduced; type: binding
Chain of ferrous nNOS (P29476 whole entry): as above
How it was run: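 Full-length rat nNOS-H4B reduced with dithionite and desalted under anaerobic conditions in a glovebox. Degassed 50 mM HEPES pH 7.5 with 100 mM NaCl; compound stocks made in degassed buffer. Test compound added in 1–2 µL portions from 1, 5 and 20 mM stocks, totalling <2% of volume. Double-beam scans from 350–600 nm, repeated until stable. Peak (~455 nm) minus trough (410 nm) absorbance fitted with a quadratic function for apparent Ks.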

nNOS = nNOS (Rattus norvegicus, UniProt P29476); experiment: LC/MS of amino acid metabolites after inactivation of nNOS by 1; type: biochemical; details: 56 µM of 1, 37 °C, 3 h
rat nNOS [3] = target: T1, rat nNOS; details: result in words; reported earlier; cited from earlier work

Compound | IC50 (rat nNOS [1]) | Ki (rat nNOS [1]) | time-dependent inactivation of nNOS (rat nNOS [2]) | other results
CS(=O)(=O)CC(=N)NCCC[C@H](N)C(=O)O [compound 3, (S)-2-Amino-5-(2-(methylsulfonyl)acetimidamido)pentanoic acid] | 507 ± 49 µM | 58.3 ± 5.6 µM | neither showed time-dependent inactivation | –
CSCC(=N)NCCC[C@H](N)C(=O)O [compound 1, (S)-2-Amino-5-(2-(methylthio)acetimidamido)pentanoic acid] | – | – | inactivator of nNOS | amount of 2 produced from the inactivation of nNOS by 1 (nNOS): Approximately 0.53 µM; time-dependent inactivation of nNOS (rat nNOS [3]): time-dependent irreversible inhibitor of nNOS
C[S+]([O-])CC(=N)NCCC[C@H](N)C(=O)O (stereo partly drawn) [compound 2, (2S)-2-Amino-5-(2-(methylsulfinyl)acetimidamido)pentanoic acid] | 461 ± 20 µM | 53 ± 2.4 µM | neither showed time-dependent inactivation | –
N=C(C=O)NCCC[C@H](N)C(=O)O [compound 4, (S)-2-Amino-5-(2-oxoacetimidamido)pentanoic acid] | 199 ± 7.1 µM | 22.9 ± 0.82 µM | neither was a time-dependent inhibitor | –

More lines, in order of falling IC50 (rat nNOS [1]), values ahead:

IC50 (rat nNOS [1]) | Ki (rat nNOS [1]) | Compound | time-dependent inactivation of nNOS (rat nNOS [2]) | other results
13 ± 0.67 µM | 1.5 ± 0.08 µM | N=C(CO)NCCC[C@H](N)C(=O)O [compound 5, (S)-2-Amino-5-(2-hydroxyacetimidamido)pentanoic acid] | neither was a time-dependent inhibitor | –
3.64 ± 0.15 µM | 0.42 ± 0.017 µM | N=C(CS)NCCC[C@H](N)C(=O)O [compound 6, (S)-2-Amino-5-(2-mercaptoacetimidamido)pentanoic acid] | time- and concentration-dependent inactivator | Ki (rat nNOS [2]): 2.9 ± 0.2 µM; kinact (rat nNOS [2]): 0.000767 s⁻¹; kinact/KI (rat nNOS [2]): 267 M⁻¹ s⁻¹; inactivation rate (kinact) relative to 1 (rat nNOS [2]; 6 versus 1): about half the inactivation rate; Kd (ferric nNOS): 1.8 ± 0.1 µM; heme ligand type from difference spectra (ferric nNOS; ferric nNOS-H4B): type-II ligand; Kd (ferrous nNOS): 1.6 ± 0.3 µM; heme ligand type from difference spectra (ferrous nNOS; dithionite-reduced nNOS-H4B): still a type-II ligand
